{"source": "paper PMC11605132", "about": "(eClinicalMedicine, 2024)", "key": {"patients with AIS [1]": {"tested_on": "patients with AIS", "test": "Intracerebral hemorrhage on CT and MRI, AMFIS trial", "type": "in vivo, human", "conditions": "Day 1 to Day 90", "outline": "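Patients (20–90 years, new DWI lesion, treated within 24 h of onset) were randomized 2:1 to adrenomedullin or a D-mannitol placebo under double-blind conditions. Non-contrast CT was performed at 24 h and on Day 7, and MRI on Day 90.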"}, "patients with AIS [2]": {"tested_on": "patients with AIS", "test": "NIHSS score, primary efficacy endpoint, AMFIS trial", "type": "in vivo, human", "outline": "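Trained stroke neurologists scored NIHSS at baseline, 8, 24 and 72 h after infusion start, and on Day 7, keeping the same examiner per patient where possible. Least square means with 95% CI came from generalized estimating equations. Fixed effects were treatment, time point and treatment×time, with baseline NIHSS as covariate. The same model compared the pulsed and continuous-pulsed groups.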"}, "patients with AIS [3]": {"tested_on": "patients with AIS", "test": "All adverse events, AMFIS phase II trial", "type": "in vivo, human", "outline": "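Double-blind, 2:1 stratified block randomization by age (<75, 75–90 years) against a placebo vial of 50 mg D-mannitol. Patients were aged 20–90 with new DWI lesions and treated within 24 h of onset. AEs were monitored from infusion start to 3 days after the intervention ended, with close blood-pressure watch. Severity was graded on five levels (mild to death), and an independent committee judged causality.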"}, "[4]": {"type": "in vivo", "conditions": "human, plasma, 9 ng/kg/min, mean ± SD"}, "healthy volunteers": {"tested_on": "healthy volunteers", "conditions": "cited from earlier work"}, "[5]": {"conditions": "patients receiving adrenomedullin, n=40"}}, "note": "“Also recorded” adds a separate entry of the source. Like-named read-outs stand apart in the source and are kept apart here.", "data": [{"smiles": "CC[C@H](C)[C@H](NC(=O)[C@H](CCC(N)=O)NC(=O)[C@H](Cc1c[nH]cn1)NC(=O)[C@H](C)NC(=O)[C@H](CC(C)C)NC(=O)[C@H](CCCCN)NC(=O)[C@H](CCC(N)=O)NC(=O)[C@@H](NC(=O)[C@@H](NC(=O)[C@@H]1CSSC[C@H](NC(=O)CNC(=O)[C@H](Cc2ccccc2)NC(=O)[C@H](CO)NC(=O)[C@H](CCCNC(=N)N)NC(=O)[C@H](CC(C)C)NC(=O)CNC(=O)[C@H](CCC(N)=O)NC(=O)[C@H](Cc2ccccc2)NC(=O)[C@H](CC(N)=O)NC(=O)[C@H](CC(N)=O)NC(=O)[C@H](CCSC)NC(=O)[C@H](CO)NC(=O)[C@H](CCC(N)=O)NC(=O)[C@H](CCCNC(=N)N)NC(=O)[C@@H](N)Cc2ccc(O)cc2)C(=O)N[C@@H](CCCNC(=N)N)C(=O)N[C@@H](Cc2ccccc2)C(=O)NCC(=O)N[C@@H]([C@@H](C)O)C(=O)N1)[C@@H](C)O)C(C)C)C(=O)N[C@@H](Cc1ccc(O)cc1)C(=O)N[C@@H](CCC(N)=O)C(=O)N[C@@H](Cc1ccccc1)C(=O)N[C@H](C(=O)N[C@@H](CC(=O)O)C(=O)N[C@@H](CCCCN)C(=O)N[C@@H](CC(=O)O)C(=O)N[C@@H](CCCCN)C(=O)N[C@@H](CC(=O)O)C(=O)N[C@@H](CC(N)=O)C(=O)N[C@H](C(=O)N[C@@H](C)C(=O)N1CCC[C@H]1C(=O)N[C@@H](CCCNC(=N)N)C(=O)N[C@@H](CO)C(=O)N[C@@H](CCCCN)C(=O)N[C@H](C(=O)N[C@@H](CO)C(=O)N1CCC[C@H]1C(=O)N[C@@H](CCC(N)=O)C(=O)NCC(=O)N[C@@H](Cc1ccc(O)cc1)C(N)=O)[C@@H](C)CC)C(C)C)[C@@H](C)O", "note": "[adrenomedullin]", "values": [{"measurement": "intracerebral hemorrhage on CT and MRI", "setting": "patients with AIS [1]", "value": "no intracerebral hemorrhage was observed"}, {"measurement": "Intergroup difference in NIHSS changes, LSM (95% CI)", "setting": "patients with AIS [2]; 7-day, AM minus placebo, GEE model", "value": "0.32 (−0.91–1.56)"}, {"measurement": "NIHSS changes from pre-treatment, LSM (SE; 95% CI in text)", "setting": "patients with AIS [2]; 7-day, AM n=40, GEE model", "value": "−0.76"}, {"measurement": "Intergroup difference in NIHSS changes, LSM (95% CI)", "setting": "patients with AIS [2]; 7-day, C/P-AM minus P-AM, GEE", "value": "0.67 (−0.64–1.98)"}, {"measurement": "NIHSS changes from pre-treatment, LSM (SE; 95% CI in text)", "setting": "patients with AIS [2]; 7-day, C/P-AM, GEE, dose-finding analysis", "value": "−0.42"}, {"measurement": "NIHSS changes from pre-treatment, LSM (SE; 95% CI in text)", "setting": "patients with AIS [2]; 7-day, P-AM, GEE, dose-finding analysis", "value": "−1.08"}, {"measurement": "Intergroup difference in NIHSS changes, LSM (95% CI)", "setting": "patients with AIS [2]; 8-h, AM minus placebo, GEE model", "value": "0.25 (−0.24–0.74)"}, {"measurement": "Intergroup difference in NIHSS changes, LSM (95% CI)", "setting": "patients with AIS [2]; 8-h, C/P-AM minus P-AM, GEE", "value": "0.52 (−0.12–1.16)"}, {"measurement": "Intergroup difference in NIHSS changes, LSM (95% CI)", "setting": "patients with AIS [2]; 24-h, AM minus placebo, GEE model", "value": "0.15 (−0.46–0.75)"}, {"measurement": "Intergroup difference in NIHSS changes, LSM (95% CI)", "setting": "patients with AIS [2]; 24-h, C/P-AM minus P-AM, GEE", "value": "0.62 (−0.29–1.53)"}, {"measurement": "Intergroup difference in NIHSS changes, LSM (95% CI)", "setting": "patients with AIS [2]; 72-h, AM minus placebo, GEE model", "value": "0.35 (−0.93–1.63)"}, {"measurement": "Intergroup difference in NIHSS changes, LSM (95% CI)", "setting": "patients with AIS [2]; 72-h, C/P-AM minus P-AM, GEE", "value": "0.32 (−1.09–1.72)"}, {"measurement": "mean change in the NIHSS score from pre-treatment to Day 7", "setting": "patients with AIS [2]; C/P-AM", "value": "−0.45"}, {"measurement": "median change in the NIHSS score from pre-treatment to Day 7", "setting": "patients with AIS [2]; C/P-AM", "value": "−0.5"}, {"measurement": "mean change in the NIHSS score from pre-treatment to Day 7", "setting": "patients with AIS [2]; P-AM", "value": "−1.05"}, {"measurement": "median change in the NIHSS score from pre-treatment to Day 7", "setting": "patients with AIS [2]; P-AM", "value": "−1"}, {"measurement": "efficacy on NIHSS scores", "setting": "patients with AIS [2]; in vivo", "value": "not demonstrated"}, {"measurement": "mean change in the NIHSS score from pre-treatment to Day 7", "setting": "patients with AIS [2]; [5]", "value": "−0.75"}, {"measurement": "median change in the NIHSS score from pre-treatment to Day 7", "setting": "patients with AIS [2]; [5]", "value": "−1.00"}, {"measurement": "patients with AEs, n (%, 95% CI)", "setting": "patients with AIS [3]; C/P-AM", "value": 14}, {"measurement": "patients with AEs, n (%, 95% CI)", "setting": "patients with AIS [3]; P-AM", "value": 11}, {"measurement": "cases of drop in blood pressure", "setting": "patients with AIS [3]; adrenomedullin group, n=40", "value": 10.0, "unit": "%"}, {"measurement": "cases of low blood pressure", "setting": "patients with AIS [3]; adrenomedullin group, n=40", "value": 2.5, "unit": "%"}, {"measurement": "life-threatening AEs or death", "setting": "patients with AIS [3]; first-half and second-half cohorts", "value": "No life-threatening AEs or death were reported"}, {"measurement": "Laboratory tests", "setting": "patients with AIS [3]; in vivo", "value": "no clinically significant changes"}, {"measurement": "tolerability", "setting": "patients with AIS [3]; non-severe, non-embolic AIS", "value": "well tolerated"}, {"measurement": "SAEs related to the intervention", "setting": "patients with AIS [3]; [5]", "value": "Neither intervention-related serious adverse events nor severe adverse events were observed; also recorded: no “SAEs related to the intervention” were reported; also recorded: No SAEs were observed"}, {"measurement": "Severe AEs (grade 3)", "setting": "patients with AIS [3]; [5]", "value": "observed only in the placebo group"}, {"measurement": "Cmax", "setting": "[4]; C/P-AM", "value": 0.061, "unit": "ng/mL"}, {"measurement": "Cmax", "setting": "[4]; P-AM", "value": 0.0442, "unit": "ng/mL"}, {"measurement": "half-life", "setting": "healthy volunteers", "value": "< 1", "unit": "h"}, {"measurement": "blood levels of adrenomedullin", "setting": "healthy volunteers; dose of 9 ng/kg/min", "value": "0.01 to 0.02", "unit": "ng/mL"}, {"measurement": "severe adverse events", "setting": "healthy volunteers; healthy volunteers", "value": "no severe adverse events"}]}]}
